In general, viability refers to a read-out of living cells in per cent, often relative to untreated cells. As usually defined, the inhibition is the change of the read-out against control, counted positive when it falls.

The values that follow come from PubChem BioAssay.

The nature of experiment [1]: reducers of endogenous Her2 protein level, primary screen, SKBR3 breast tumor cells, AlphaScreen, ATP viability (AID 461;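 active = Her2 level under about 52% in both replicate screens, with viability over 70% of control, limit read from the data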;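 for Her2 level: lower value means less Her2 protein in the cells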;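 for viability: percent of carrier control wells set as 100% viability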). The settings on record: 18-24 h, measured here: SKBR3 viability, ATP luminescence, at 10 µM. For orientation: Bead proximity is the source of the signal in Alpha formats.
The target of experiment [2] is Receptor tyrosine-protein kinase erbB-2 (Homo sapiens) (UniProt P04626). The description is as above. As to conditions: 18-24 h, at 10 µM, stronger effect = lower value.
The nature of experiment [3]: SK-BR-3 cell growth inhibitors, pilot screen, 24 h, human (AID 572;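 active = viability at or below 10% of carrier control in both of two separate runs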;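 note: compound exposure lasted between 18 and 24 h rather than exactly 24 h; 100% = carrier-treated control wells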). The settings on record: SK-BR-3 viability, CellTiter-Glo luminescence, at 10 µM, stronger effect = lower value. (Cellular ATP, detected with luciferase, serves as a proxy for viable cell number.)
The nature of experiment [4]: HUVEC growth inhibition – cell-based, human, primary screen (AID 575).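 Note: 100% = median of untreated cell wells with 0.1% DMSO on each plate.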 The settings on record: HUVEC proliferation, CellTiter-Glo luminescence, 72 h; at 10 µM; stronger effect = lower value. Summed up: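 Test system: primary human umbilical vein endothelial cells. Quantity: 1250 cells/well. Compound: single 10 µM dose, 0.1% DMSO, from 5x medium stock. Timing: 72 h treatment at 37 °C. Detection: ATP-based CellTiter-Glo luminescent read. Benchmarks: vehicle and MePR control wells. Format: 384-well plates coated with collagen.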

A short description of experiment [5]: growth inhibitors of H69AR lung tumor, primary screen, human, duplicate replicates (AID 580;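 active = viability at or under a set limit in both replicates, limit being median viability minus 3 SD, cut at about 48% in these data, passing the limit was not always enough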;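 note: 100% = mean luminescence of untreated wells and 0% = no signal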). As to conditions: H69AR lung tumor cells viability, ATP luminescence, 72 h; at 10 µM; stronger effect = lower value.
A short description of experiment [6]: reversal of MRP1-mediated doxorubicin resistance, pilot screen, H69AR cells, doxorubicin co-treatment (AID 601;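 active = viability loss from added drug above about 55%, and viability with drug at most 40%, in both replicates, limit read from the data, passing the limit was not always enough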). The settings on record: CellTiter-Glo, 72 h, at 10 µM; for differential viability (reversal): stronger effect = higher value.
A short description of experiment [7]: 384-well plate pilot, post-Golgi transport modulator project, inhibition of yeast transport mutant growth (AID 636; in the data active = inhibition above about 31%). As to conditions: absorbance 615 nm, about 18 h, stronger effect = higher value.
Experiment [8] is described as follows: growth suppression of yeast trafficking mutant, preliminary HTS, modulators of trafficking downstream of Golgi apparatus project, 1536-format plate, OD 615 nm (AID 637; in the data active = inhibition above about 30%). As to conditions: yeast transport mutant growth, absorbance 615 nm, 18 h; stronger effect = higher value.
The mark [9] stands for this setting: H69AR cells + 2 uM doxorubicin, measured here: viability with 2 uM doxorubicin, stronger effect = lower value.
The mark [10] stands for this setting: H69AR cells, compound alone cytotoxicity.

The source made the active and inactive calls.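 Rule for the calls, unless noted: active = viability at or below 30% in both replicate assays; inconclusive = viability at or below 30% in just one of the two assays; inactive = the rest.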

Sequence of Receptor tyrosine-protein kinase erbB-2 (Homo sapiens) (P04626 whole entry, looked up): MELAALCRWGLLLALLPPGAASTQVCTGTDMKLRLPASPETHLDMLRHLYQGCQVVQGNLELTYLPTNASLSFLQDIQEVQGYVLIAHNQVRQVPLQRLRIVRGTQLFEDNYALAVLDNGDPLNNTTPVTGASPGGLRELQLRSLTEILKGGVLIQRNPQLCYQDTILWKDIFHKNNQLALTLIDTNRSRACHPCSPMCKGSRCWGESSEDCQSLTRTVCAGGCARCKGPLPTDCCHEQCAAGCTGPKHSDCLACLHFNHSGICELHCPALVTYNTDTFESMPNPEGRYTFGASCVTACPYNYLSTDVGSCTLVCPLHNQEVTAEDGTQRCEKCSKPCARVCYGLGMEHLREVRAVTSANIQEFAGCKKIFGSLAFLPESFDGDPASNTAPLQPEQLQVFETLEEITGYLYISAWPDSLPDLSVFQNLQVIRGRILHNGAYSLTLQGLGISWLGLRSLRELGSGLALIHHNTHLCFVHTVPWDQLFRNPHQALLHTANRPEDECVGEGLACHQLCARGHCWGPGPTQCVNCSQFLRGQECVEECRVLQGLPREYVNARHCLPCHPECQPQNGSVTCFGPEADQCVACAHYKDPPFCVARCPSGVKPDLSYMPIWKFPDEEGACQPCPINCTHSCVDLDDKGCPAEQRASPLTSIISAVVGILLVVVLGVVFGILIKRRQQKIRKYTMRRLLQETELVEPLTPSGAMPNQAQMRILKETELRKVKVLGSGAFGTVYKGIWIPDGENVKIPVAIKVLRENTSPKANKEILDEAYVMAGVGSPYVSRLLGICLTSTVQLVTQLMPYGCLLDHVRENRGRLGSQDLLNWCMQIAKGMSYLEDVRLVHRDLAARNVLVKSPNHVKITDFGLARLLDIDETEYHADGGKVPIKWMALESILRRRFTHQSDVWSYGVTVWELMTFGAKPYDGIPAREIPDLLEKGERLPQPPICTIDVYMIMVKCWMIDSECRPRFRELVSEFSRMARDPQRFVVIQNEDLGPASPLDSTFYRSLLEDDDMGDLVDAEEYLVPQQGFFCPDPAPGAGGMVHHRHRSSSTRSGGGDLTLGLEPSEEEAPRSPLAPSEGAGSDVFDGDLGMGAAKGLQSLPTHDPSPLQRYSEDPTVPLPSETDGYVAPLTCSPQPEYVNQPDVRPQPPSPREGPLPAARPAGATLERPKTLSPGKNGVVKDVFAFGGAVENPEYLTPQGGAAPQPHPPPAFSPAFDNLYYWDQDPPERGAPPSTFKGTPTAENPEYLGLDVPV

For `COCCNC(=O)C(c1ccc(C)o1)N(Cc1ccc(F)cc1)C(=O)Cn1nnc2ccccc21` (stereo not given), the viability in experiment [1] is 89.5%; in experiment [3] it was 89.5% (inactive); in experiment [4] it was 95.7% (inactive); in experiment [5], 97.8% (inactive); in experiment [6] (setting [9]) it was 94.7%; in experiment [6] (setting [10]), 97.8%. For the same compound, in experiment [2], the Her2 level is 95% (inactive). Also, the differential viability (reversal) in experiment [6] (H69AR cells + 2 uM doxorubicin) is 3.14% (inactive). For the same compound, the inhibition was 6.62% (inactive) in experiment [7] and -1.31% (inactive) in experiment [8].

With `O=C(CN1C(=O)NC2(CCCCCC2)C1=O)N1CCC(Cc2ccccc2)CC1`, the viability is 87% in experiment [1]; 87% (inactive) in experiment [3]; 77.2% (inactive) in experiment [4]; 86.7% (inactive) in experiment [5]; 90.9% in experiment [6] (setting [9]); 86.7% in experiment [6] (setting [10]). For the same compound, in experiment [2], the Her2 level is 94.5% (inactive). In addition, the differential viability (reversal) in experiment [6] (H69AR cells + 2 uM doxorubicin) was -4.21% (inactive). Also, the inhibition in experiment [7] was -5.33% (inactive); in experiment [8], 2.46% (inactive).

Take `COc1ccccc1-n1c(C)nnc1SCC(N)=O`: the viability in experiment [1] was 127%; in experiment [3], 127% (inactive); in experiment [4] it was 101% (inactive); in experiment [5] it was 91.6% (inactive); in experiment [6] (setting [9]), 77.7%; in experiment [6] (setting [10]) it was 91.6%. In addition, the Her2 level in experiment [2] was 113% (inactive). The differential viability (reversal) in experiment [6] (H69AR cells + 2 uM doxorubicin) was 13.9% (inactive). Besides, the inhibition was -5.33% (inactive) in experiment [7] and -0.65% (inactive) in experiment [8].

`CCOC(=O)c1cccc(NC(=O)CSc2nnc(-c3ccoc3C)n2CCOC)c1`: the viability in experiment [1] is 102%; in experiment [3], 102% (inactive); in experiment [4], 91.6% (inactive); in experiment [5], 89.7% (inactive); in experiment [6] (setting [9]), 92.4%; in experiment [6] (setting [10]) it was 89.7%. The Her2 level in experiment [2] is 92% (inactive). Also, the differential viability (reversal) in experiment [6] (H69AR cells + 2 uM doxorubicin) was -2.74% (inactive). Further, the inhibition is -1.45% (inactive) in experiment [7] and 0.81% (inactive) in experiment [8].

With `Cc1ccc(C(C(=O)NC(C)(C)C)N(C(=O)c2csnn2)c2cccc(F)c2)o1` (stereo not given), the viability in experiment [1] is 83.5%; in experiment [3] it was 83.5% (inactive); in experiment [4] it was 103% (inactive); in experiment [5], 92.8% (inactive); in experiment [6] (setting [9]) it was 91.2%; in experiment [6] (setting [10]), 92.8%. For the same compound, the Her2 level in experiment [2] is 97% (inactive). The differential viability (reversal) in experiment [6] (H69AR cells + 2 uM doxorubicin) is 1.6% (inactive). Besides, the inhibition in experiment [7] was -3.6% (inactive); in experiment [8], 24.4% (inactive).

As for `Cc1cccc(N2CCN(Cc3c(C)n(C)n(-c4ccccc4)c3=O)CC2)c1C`, the viability in experiment [1] is 83.5%; in experiment [3], 83.5% (inactive); in experiment [4], 78.1% (inactive); in experiment [5], 83.9% (inactive); in experiment [6] (setting [9]) it was 83.8%; in experiment [6] (setting [10]), 83.9%. Moreover, the Her2 level in experiment [2] was 88.5% (inactive). Besides, the differential viability (reversal) in experiment [6] (H69AR cells + 2 uM doxorubicin) is 0.085% (inactive). For the same compound, the values for the inhibition in experiment [7] and in experiment [8] were -2.47% (inactive) and -1.31% (inactive), respectively.

For the compound `COc1cc(OC)nc(NC(=O)CSc2nc3ccccc3o2)n1`, the viability was 87.5% in experiment [1]; 87.5% (inactive) in experiment [3]; 97.7% (inactive) in experiment [4]; 92.4% (inactive) in experiment [5]; 94.9% in experiment [6] (setting [9]); 92.4% in experiment [6] (setting [10]). For the same compound, the Her2 level in experiment [2] is 82.5% (inactive). Besides, the differential viability (reversal) in experiment [6] (H69AR cells + 2 uM doxorubicin) is -2.58% (inactive). Besides, the inhibition was -6.4% (inactive) in experiment [7] and 2.95% (inactive) in experiment [8].

Consider `Cc1[nH]n2c(=O)cc(Cc3ccccc3)nc2c1C#N`, for which the viability in experiment [1] is 97.5%; in experiment [3], 97.5% (inactive); in experiment [4], 97.1% (inactive); in experiment [5], 81.5% (inactive); in experiment [6] (setting [9]), 91.6%; in experiment [6] (setting [10]), 81.5%. Moreover, the Her2 level in experiment [2] is 80% (inactive). Also, the differential viability (reversal) in experiment [6] (H69AR cells + 2 uM doxorubicin) is -10.1% (inactive). For the same compound, the inhibition was -2.89% (inactive) in experiment [7] and -1.45% (inactive) in experiment [8].

On to `O=C(O)c1cccc(NS(=O)(=O)c2ccc3nnn(O)c3c2)c1`, for which the viability in experiment [1] is 123%; in experiment [3] it was 123% (inactive); in experiment [4] it was 94.9% (inactive); in experiment [5], 102% (inactive); in experiment [6] (setting [9]) it was 98%; in experiment [6] (setting [10]), 102%. Besides, the Her2 level in experiment [2] was 87% (inactive). Moreover, the differential viability (reversal) in experiment [6] (H69AR cells + 2 uM doxorubicin) was 3.63% (inactive). For the same compound, the figures for the inhibition in experiment [7] and in experiment [8] were -4.27% (inactive) and 5.71% (inactive), respectively.

On to `Cc1ncoc1C(=O)Nc1ccccc1C(N)=O`, for which the viability was 104% in experiment [1]; 104% (inactive) in experiment [3]; 106% (inactive) in experiment [4]; 102% (inactive) in experiment [5]; 85.5% in experiment [6] (setting [9]); 102% in experiment [6] (setting [10]). The Her2 level in experiment [2] is 101% (inactive). For the same compound, the differential viability (reversal) in experiment [6] (H69AR cells + 2 uM doxorubicin) was 16.3% (inactive). Further, the inhibition in experiment [7] is -6.08% (inactive); in experiment [8] it was -1% (inactive).

For `COc1ccc(C)cc1S(=O)(=O)N(C)CC(=O)Nc1ccc2c(c1)OCCO2`, the viability in experiment [1] was 92%; in experiment [3] it was 92% (inactive); in experiment [4] it was 107% (inactive); in experiment [5], 89.1% (inactive); in experiment [6] (setting [9]), 83.2%; in experiment [6] (setting [10]), 89.1%. In addition, the Her2 level in experiment [2] was 92% (inactive). Further, the differential viability (reversal) in experiment [6] (H69AR cells + 2 uM doxorubicin) was 5.96% (inactive). The figures for the inhibition in experiment [7] and in experiment [8] were -5.33% (inactive) and -12.5% (inactive), respectively.

`CS(=O)(=O)Nc1ccc(S(=O)(=O)Nc2nccs2)cc1`: the viability is 97% in experiment [1]; 97% (inactive) in experiment [3]; 116% (inactive) in experiment [4]; 95.9% (inactive) in experiment [5]; 92.2% in experiment [6] (setting [9]); 95.9% in experiment [6] (setting [10]). Also, in experiment [2], the Her2 level is 90% (inactive). In addition, the differential viability (reversal) in experiment [6] (H69AR cells + 2 uM doxorubicin) is 3.66% (inactive). Also, the inhibition in experiment [7] is -2.93% (inactive); in experiment [8] it was 1.31% (inactive).

Take `CC(C)(C)C1=C[C@@H](CO)C[C@@H](CO)C1`: the viability in experiment [1] is 86%; in experiment [3], 86% (inactive); in experiment [4], 94.2% (inactive); in experiment [5] it was 87.3% (inactive); in experiment [6] (setting [9]), 87.9%; in experiment [6] (setting [10]), 87.3%. In addition, the Her2 level in experiment [2] is 87% (inactive). Moreover, the differential viability (reversal) in experiment [6] (H69AR cells + 2 uM doxorubicin) was -0.585% (inactive). In addition, the results for the inhibition in experiment [7] and in experiment [8] were -4.13% (inactive) and -5.08% (inactive), respectively.

For the compound `C=CCOc1ccc(/C=N/n2cncn2)cc1OC`, the viability in experiment [1] was 85%; in experiment [3], 85% (inactive); in experiment [4], 103% (inactive); in experiment [5] it was 94.6% (inactive); in experiment [6] (setting [9]), 86.2%; in experiment [6] (setting [10]) it was 94.6%. The Her2 level in experiment [2] is 112% (inactive). Besides, the differential viability (reversal) in experiment [6] (H69AR cells + 2 uM doxorubicin) was 8.46% (inactive). For the same compound, the inhibition is 9.86% (inactive) in experiment [7] and 16.8% (inactive) in experiment [8].
